Test system: RAW264.7
Assay: Antiresorptive activity in mouse RAW264.7 cells assessed as inhibition of RANKL-induced osteoclastogenesis after 4 days by TRAP assay
Assay type: functional, cell-based
Details: not given
How it was run: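 RAW264.7 cells, maintained in DMEM with 10% FBS and penicillin/streptomycin at 37 °C under 5% CO₂, were seeded at 1 × 10³ cells/well in α-MEM. On day 4, cells were fixed in 10% formalin (10 min) and 95% ethanol (1 min), then dried. TRAP activity was measured with 5 mM p-nitrophenylphosphate in 50 mM citrate buffer (pH 4.6, 10 mM tartrate) for 30 min, stopped with 0.1 N NaOH, and read at 410 nm.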

Row | SMILES | inhibition
1 | COc1ccc(/C=C/C(=O)c2cccc(-n3cc(-c4ccc(C)cc4)nn3)c2)cc1O | Dose-dependent effect
2 | COc1ccc(/C=C/C(=O)c2cccc(-n3cc(-c4ccccc4)nn3)c2)cc1O | Dose-dependent effect
3 | COc1ccc(/C=C/C(=O)c2cccc(N=[N+]=[N-])c2)cc1O | Dose-dependent effect
4 | COc1cc(/C=C/C(=O)c2cccc(-n3cc(-c4ccccc4C(F)(F)F)nn3)c2)ccc1O | Dose-dependent effect

Same assay, conditions: RAW264.7, 96 h

Row | SMILES | IC50 [µM]
5 | COc1ccc(/C=C/C(=O)c2cccc(-n3cc(-c4ccc(F)cc4)nn3)c2)cc1O | 2.5
6 | COc1ccc(/C=C/C(=O)c2cccc(-n3cc(C(C)(C)O)nn3)c2)cc1O | 17.1
7 | COc1cc(/C=C/C(=O)c2cccc(-n3cc(C(C)(C)O)nn3)c2)ccc1O | 19.8
8 | COc1ccc(/C=C/C(=O)c2cccc(-n3cc(-c4ccc(Br)cc4)nn3)c2)cc1O | 6.57
9 | COc1cc(/C=C/C(=O)c2cccc(-n3cc(-c4ccccc4)nn3)c2)ccc1O | 16.8
10 | COc1cc(/C=C/C(=O)c2cccc(-n3cc(-c4ccc(Br)cc4)nn3)c2)ccc1O | 19.1
11 | COc1cc(/C=C/C(=O)c2cccc(-n3cc(-c4cc(F)cc(F)c4)nn3)c2)ccc1O | 22.8
12 | C=C(C)c1cn(-c2cccc(C(=O)/C=C/c3ccc(OC)c(O)c3)c2)nn1 | 7.76
13 | C=C(C)c1cn(-c2cccc(C(=O)/C=C/c3ccc(O)c(OC)c3)c2)nn1 | 9.79
14 | COc1cc(/C=C/C(=O)c2cccc(-n3cc(-c4ccc(F)cc4)nn3)c2)ccc1O | 6.45
15 | COc1ccc(/C=C/C(=O)c2cccc(-n3cc(-c4ccc(C)cc4)nn3)c2)cc1O | 1.7
16 | COc1cc(/C=C/C(=O)c2cccc(N=[N+]=[N-])c2)ccc1O | 7.11
17 | COc1ccc(/C=C/C(=O)c2cccc(-n3cc(-c4cc(F)cc(F)c4)nn3)c2)cc1O | 7.14
18 | CCCCCc1ccc(-c2cn(-c3cccc(C(=O)/C=C/c4ccc(O)c(OC)c4)c3)nn2)cc1 | 5.78
19 | COc1ccc(/C=C/C(=O)c2cccc(-n3cc(-c4ccccc4C(F)(F)F)nn3)c2)cc1O | 9.12
20 | COc1ccc(-c2cn(-c3cccc(C(=O)/C=C/c4ccc(OC)c(O)c4)c3)nn2)cc1 | 6.29
21 | COc1ccc(/C=C/C(=O)c2cccc(-n3cc(-c4ccccc4)nn3)c2)cc1O | 1.51
22 | CCCCCc1ccc(-c2cn(-c3cccc(C(=O)/C=C/c4ccc(OC)c(O)c4)c3)nn2)cc1 | > 30
23 | COc1ccc(/C=C/C(=O)c2cccc(N=[N+]=[N-])c2)cc1O | 1.96
24 | COc1ccc(/C=C/C(=O)c2cccc(-n3cc(-c4cccc(Cl)c4)nn3)c2)cc1O | 6.61
25 | COc1cc(/C=C/C(=O)c2cccc(-n3cc(-c4ccc(C)cc4)nn3)c2)ccc1O | 15.4
26 | COc1cc(/C=C/C(=O)c2cccc(-n3cc(-c4cccc(Cl)c4)nn3)c2)ccc1O | 14.3
27 | COc1ccc(-c2cn(-c3cccc(C(=O)/C=C/c4ccc(O)c(OC)c4)c3)nn2)cc1 | 7.9
28 | COc1cc(/C=C/C(=O)c2cccc(-n3cc(-c4ccccc4C(F)(F)F)nn3)c2)ccc1O | 5.07

Reference: ChEMBL document CHEMBL1777669, “Synthesis of substituted triazolyl curcumin mimics that inhibit RANKL-induced osteoclastogenesis” (Bioorg Med Chem Lett, 2011)
